# The list is not random: actives were taken first. Their share in the collection is about 2.8%.
# PAFAH1B2 inh: PAFAH1B2 enzyme inhibitors, primary screen, biochemical, fluorescence polarization, human; Platelet-activating factor acetylhydrolase IB subunit alpha2 (Homo sapiens), P68402; recombinant PAFAH1B2, FP-rhodamine activity probe; inhibition, % at 3.39 µM; 340,000 compounds, 1.2% hits; AID 492953, 2010;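 active = inhibition above the mean of all tested compounds plus 3 SD, cut at about 24% in these data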;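 note: 0% = enzyme with DMSO and 100% = wells lacking PAFAH1B2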
# HTRA1 inhibitor: HTRA1 serine protease inhibitors, primary screen, biochemical, fluorescence polarization, HTS | Q92743 | inhibition, % at 5.96 µM | 340,000 compounds, 0.5% hits | recombinant HTRA1, FP-rhodamine activity-based probe; in the data active = inhibition above about 36%;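 note: 0% = enzyme with DMSO and 100% = wells lacking enzyme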
# PAFAH2 inh: PAFAH2 enzyme inhibitors, primary screen, biochemical, fluorescence polarization, human; 340,000 compounds, 0.99% hits; recombinant PAFAH2, FP-rhodamine activity probe; inhibition, % at 3.39 µM; Platelet-activating factor acetylhydrolase 2, cytoplasmic (Homo sapiens), Q99487;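 active = inhibition above the mean over all tested compounds plus 3 SD, cut at about 30% in these data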;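 note: inhibitors block probe labeling of enzyme so polarization drops; 0% = enzyme with DMSO and 100% = wells lacking PAFAH2 protein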
# pPAFAH inh: pPAFAH enzyme inhibitors, primary screen, biochemical, fluorescence polarization, human. inhibition, % at 3.39 µM. recombinant pPAFAH, FP-rhodamine probe fluorescence polarization. Platelet-activating factor acetylhydrolase (Homo sapiens), Q13093. 330,000 compounds, 1.5% hits;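 active = inhibition above the mean inhibition across the screen plus 3 SD, cut at about 25% in these data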;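 note: inhibitors block binding of the rhodamine activity-based probe so polarization drops; 0% = enzyme with DMSO and 100% = wells lacking pPAFAH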
# mABHD4 FP: ABHD4 inhibitors, primary screen, biochemical, fluorescence polarization, mouse; AID 720543, 2013; 370,000 compounds, 0.54% hits; purified mABHD4, FP-Rh probe fluorescence polarization; inhibition, % at 8.92 µM; (Lyso)-N-acylphosphatidylethanolamine lipase (Mus musculus), Q8VD66;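 active = inhibition exceeding the mean over every tested compound plus 3 SD, cut at about 30% in these data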;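 note: 0% = plate median of compound wells and 100% = S159A mutant with DMSO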
# Target sequence (Q8VD66 whole entry, looked up): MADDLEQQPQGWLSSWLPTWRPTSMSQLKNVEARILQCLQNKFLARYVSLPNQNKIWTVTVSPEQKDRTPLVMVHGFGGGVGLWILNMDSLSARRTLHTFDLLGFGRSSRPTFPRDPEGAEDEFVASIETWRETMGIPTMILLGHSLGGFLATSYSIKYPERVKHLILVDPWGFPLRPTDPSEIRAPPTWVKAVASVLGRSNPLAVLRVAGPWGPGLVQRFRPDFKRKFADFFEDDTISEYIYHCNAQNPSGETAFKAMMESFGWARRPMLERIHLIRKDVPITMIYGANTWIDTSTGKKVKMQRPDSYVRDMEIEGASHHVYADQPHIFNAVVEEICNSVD
#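 Assay system: mABHD4 protein; medium: HEPES pH 7.0, NaCl, Pluronic buffer; dosing: 8.92 µM, single dose; schedule: 45 min + 60 min at 25 °C; signal: FP readout, ex 525 nm / em 598 nm; read-out: normalized percent inhibition of probe labeling; repeats: single replicate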
# PAFAH1B3 inh: PAFAH1B3 enzyme inhibitors, primary screen, biochemical, fluorescence polarization, human; Platelet-activating factor acetylhydrolase IB subunit alpha1 (Homo sapiens), Q15102; recombinant PAFAH1B3, FP-rhodamine probe; inhibition, % at 3.39 µM; 340,000 compounds, 0.28% hits;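 active = inhibition above the screen-wide average of all tested compounds plus 3 SD, cut at about 25% in these data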;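 note: 0% = enzyme with DMSO only and 100% = wells lacking PAFAH1B3 protein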
# Target sequence (Q15102 whole entry, looked up): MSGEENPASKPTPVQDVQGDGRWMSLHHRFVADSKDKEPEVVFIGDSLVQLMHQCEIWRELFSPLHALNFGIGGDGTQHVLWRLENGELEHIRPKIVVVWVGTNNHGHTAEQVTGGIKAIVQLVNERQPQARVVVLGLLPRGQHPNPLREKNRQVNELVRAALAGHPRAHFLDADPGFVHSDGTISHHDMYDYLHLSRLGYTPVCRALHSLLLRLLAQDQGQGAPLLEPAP
# Numbers without * were called inactive; . = no result shown; + = active, no number.
SMILES,PAFAH1B2 inh,HTRA1 inhibitor,PAFAH2 inh,pPAFAH inh,mABHD4 FP,PAFAH1B3 inh
CCC(C(=O)c1ccc2ncccc2c1)c1ccccc1 (configuration not stated),25*,-10,10,2,-14,10
COc1cccc(C(=O)n2ccc3ccc(-c4ccc5ccn(Cc6ccccc6)c5c4)cc32)c1,.,.,.,.,-18,.
COC(=O)c1ccccc1S(=O)(=O)NNC(=O)C12CC3CC(CC(C3)C1)C2,24*,1,80*,6,3,11
Cc1oc(C)c2c(=O)ccc3c(c12)OC(N)=C(C#N)C3c1ccccc1Cl (configuration not stated),-10,10,4,25*,19,-1
COCC(=O)Nc1ccccc1-c1ccccc1,3,-7,8,2,-14,5
Cc1ccc(NS(=O)(=O)c2cccc(C(=O)N/N=C/c3ccc4c(c3)OCCO4)c2)c(C)c1,-14,-69,-60,32*,-86,-34
CCCCCn1nnnc1C1(C)CCSCC(=O)N1Cc1ccco1 (configuration not stated),.,.,.,.,-3,.
COc1ccc(/C=C\C(=O)CC(O)(c2ccccc2)C(F)(F)F)cc1 (configuration not stated),30*,-13,7,-3,-7,-1
COC(=O)[C@H](C)NC(=O)C(Cc1ccc2c(c1)OCO2)NC(C)=O (some centres not stated),.,.,.,.,-3,.
CCN(CC(=O)Nc1ccccc1OC)C(=O)CCOc1ccc(C(C)(C)C)cc1,30*,-21,4,8,-4,-2
CC1OC23CCCCC2C(C#N)(C(=N)O3)C1(C#N)C#N (configuration not stated),11,5,11,3,8,14
O=C(COC(=O)C1(c2ccc(F)cc2)CCCC1)N1CCN(C(=O)c2ccco2)CC1,33*,1,5,3,-11,11
O=c1ccc(NS(=O)(=O)c2ccc(Cl)cc2)cn1Cc1ccc(Cl)c(Cl)c1,28*,-6,13,13,-12,4
O=S(=O)(O)c1cc(O)c2cc(Nc3ccccc3)ccc2c1,26*,27,42*,.,65*,43*
CCN(CC)c1ccc2c(-c3ccc(S(=O)(=O)O)cc3S(=O)(=O)[O-])c3ccc(=[N+](CC)CC)cc-3oc2c1,174*,.,+,173*,.,+
O=C(CCn1nnc2ccccc21)NNC(=O)C1CCCCC1,1,-3,-1,25*,-7,4
COc1ccc(NC(=O)Nc2cccc3c2O[C@H](CN(C)C(=O)Nc2ccc(C(F)(F)F)cc2)[C@@H](C)CN([C@H](C)CO)C3=O)cc1,68*,-12,-8,-2,.,3
N#CC1=C(N)c2ccccc2CC12CCCCC2,35*,-21,4,7,-3,-5
COc1ccc(-n2c(C)cc(/C=C3\SC(=S)NC3=O)c2C)cc1,1,-7,7,16,7,6
C[C@@H]1CN([C@@H](C)CO)C(=O)c2cc(NS(=O)(=O)c3cccs3)ccc2O[C@H]1CN(C)Cc1ccc(C(F)(F)F)cc1,5,-21,4,27*,-5,9
O=C(NCc1ccccc1F)c1cccs1,3,-1,-2,-1,1,5
CCN(CC)CC(=O)NCC1(c2ccccc2)CCCC1,26*,4,1,2,-2,1
OCCN1CCN(c2ncnc3c2c(-c2ccccc2)cn3-c2ccc(F)cc2)CC1,-1,2,-5,25*,-3,4
N#CCC(=O)Nc1sc2c(c1C(N)=O)CCCC2,0,-4,-4,33*,-17,3
O=C(CN1CCCCC1)NCC1(c2ccccc2)CCCC1,29*,1,-2,4,3,2
SMILES,PAFAH1B2 inh,HTRA1 inhibitor,PAFAH2 inh,pPAFAH inh,mABHD4 FP,PAFAH1B3 inh
CCCNC(=O)C1CC(=O)N(c2ccc(OCc3ccc(F)cc3)cc2)C1 (configuration not stated),0,5,3,4,7,-6
Cc1nc2sc(C)c(C)c2c(=O)o1,5,-1,-8,-2,3,7
CCCc1ccc2oc(C(=O)N3CCC(COC)C3)c(C)c2c1 (configuration not stated),5,-9,10,27*,-3,-2
N#CCC[C@@H]1CC[C@]2(CCCN(C(=O)c3ccc4ccccc4n3)C2)O1,.,.,.,.,2,.
O=[N+]([O-])c1cc(Cl)c(O)c2ncccc12,5,55*,1,.,18,0
COc1ccc(C2CC(c3ccccc3)=NN2c2ccc(N)cc2)cc1 (configuration not stated),6,23,5,26*,8,-2
S=c1[nH]nc(Cc2ccc(Br)cc2)n1/N=C/c1ccc(Cl)cc1,34*,-16,-2,7,-1,13
COc1ccc(C[N+]2=C(N)N[C@@]3(C=C(C)Cn4c(=O)n(-c5ccccc5)c(=O)n43)C2)c(OC)c1,.,.,.,.,7,.
CC1OC2(C)OC(=N)C1(C#N)C(C#N)(C#N)C2c1ccccc1 (configuration not stated),13,11,18,6,21,12
Cc1cc(-c2cccc([N+](=O)[O-])c2)nc2ccccc12,-1,-4,-5,3,2,0
CC1CCCC(NC(=O)COC(=O)Cc2ccc(Br)cc2)C1C (configuration not stated),.,.,.,25*,2,.
COc1cc(NC(=O)C2CCCN(S(=O)(=O)c3ccccc3[N+](=O)[O-])C2)cc(OC)c1 (configuration not stated),.,.,.,.,-14,.
COC(=O)[C@]12C[C@H](CC(=O)NCc3ccc(OC)c(OC)c3)C(=O)N(Cc3ccc(Cl)cc3Cl)C1=C[C@H](C1CCCC1)O[C@@H]2C,.,.,.,.,-7,.
COC(=O)C(=Cc1ccc(-c2ccsc2C(=O)OC)o1)C(=O)OC,2,-7,10,0,-9,5
O=[N+]([O-])c1cc(-c2csc(NCCc3nc4cc(Cl)c(Cl)cc4n3CCCO)n2)ccc1Cl,18,-39,-3,31*,20,16
COc1cc(C(=O)NCC(C)(C)CNC(=O)c2cc(OC)c(OC)c(OC)c2)cc(OC)c1OC,-2,1,0,-1,-4,1
CC(C)N1CCCCC(NC(=O)Cc2ccccc2)C1=O (configuration not stated),.,.,.,.,-5,.
O=C(/C=C/c1ccco1)NC(=S)Nc1ccc(O)c(-c2nc3ccccc3s2)c1,-3,-12,13,25*,17,-1
Cc1ccc(SCC(=O)OCC(=O)N(C)CC(=O)Nc2ccccc2Cl)cc1C,5,-5,-1,34*,19,7
COC(=O)C1=C(Nc2ccccc2NS(=O)(=O)c2ccc(C(F)(F)F)cc2Cl)CSC1,28*,2,8,24,-2,2
CSc1nc2ccc(NS(=O)(=O)c3ccc([N+](=O)[O-])cc3)cc2s1,.,.,.,8,0,.
COc1cc(/C=N/NC(=O)Cc2nnc(N)s2)cc(OC)c1OC,-5,4,4,2,11,4

# Compound activity from PubChem.
